Calls of active or inactive are those of the source. The calls are words filed in the database; no cut-off is given here.
How the values were obtained:
Rattus norvegicus [1] = assay: Antiinflammatory activity against lambda carrageenan-induced pleurisy in Wistar Han rat assessed as reduction in inflammatory cell number at 4 mg/kg, ip administered 30 mins before carrageenan challenge measured after 4 hrs by trypan blue staining; assay type: functional; set-up: scale not given: the % may be the effect or the level left; conditions: route intraperitoneal
How it was run: (§1)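 Male Wistar Han rats (220-230 g; n = 10 per group) received compound ip, or vehicle (DMSO 4%), 30 min before intrapleural λ-carrageenan under anaesthesia. After 4 h, exudate was collected and its volume measured. Leukocytes were counted by light microscopy after trypan blue staining. LTB4 was measured by EIA (ng/rat). Data are mean ± SE.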

Rattus norvegicus [2] = assay: Antiinflammatory activity against lambda carrageenan-induced pleurisy in Wistar Han rat assessed as reduction in LTB4 levels at 4 mg/kg, ip before carrageenan challenge measured after 4 hrs by EIA; assay type: functional; set-up: scale not given: the % may be the effect or the level left; conditions: route intraperitoneal; how it was run: as §1
Rattus norvegicus [3] = assay: Antiinflammatory activity against lambda carrageenan-induced pleurisy in Wistar Han rat assessed as reduction in exudate volume at 4 mg/kg, ip administered 30 mins before carrageenan challenge measured after 4 hrs by trypan blue staining; assay type: functional; set-up: scale not given: the % may be the effect or the level left; conditions: route intraperitoneal; how it was run: as §1
Neutrophil [4] = assay: Inhibition of […]-induced translocation of 5-lipoxygenase from cytosol to perinuclear region in human neutrophils at 100 uM by Western blotblot; assay type: functional, cell-based
Neutrophil [5] = assay: Inhibition of […]-induced translocation of 5-lipoxygenase from cytosol to perinuclear region in human neutrophils at 0.1 uM to 10 uM by Western blot; assay type: functional, cell-based
Rattus norvegicus [6] = assay: Antiinflammatory activity against lambda carrageenan-induced pleurisy in Wistar Han rat assessed as reduction in LTB4 level at 10 mg/kg, ip administered 30 mins before carrageenan challenge measured after 4 hrs by EIA; assay type: functional; set-up: scale not given: the % may be the effect or the level left; conditions: route intraperitoneal; how it was run: as §1
Rattus norvegicus [7] = assay: Antiinflammatory activity against lambda carrageenan-induced pleurisy in Wistar Han rat assessed as reduction in exudate volume at 10 mg/kg, ip administered 30 mins before carrageenan challenge measured after 4 hrs by trypan blue staining; assay type: functional; set-up: scale not given: the % may be the effect or the level left; conditions: route intraperitoneal; how it was run: as §1
Rattus norvegicus [8] = assay: Antiinflammatory activity against lambda carrageenan-induced pleurisy in Wistar Han rat assessed as reduction in cellular infiltration at 10 mg/kg, ip administered 30 mins before carrageenan challenge measured after 4 hrs by trypan blue staining; assay type: functional; set-up: scale not given: the % may be the effect or the level left; conditions: route intraperitoneal; how it was run: as §1

CCOC(=O)c1c(Cc2cccc(Cl)c2)[nH]c2c1cc(O)c1ccccc12
Activity (Rattus norvegicus [1]): 40% | Activity (Rattus norvegicus [2]): 49% | Activity (Rattus norvegicus [3]): 77% | Activity (Neutrophil [4]): inactive

CC(C)c1ccc2c(c1)c(SC(C)(C)C)c(CC(C)(C)C(=O)O)n2Cc1ccc(Cl)cc1
Activity (Neutrophil [5]): inactive

CC(c1cc2ccccc2s1)N(O)C(N)=O (stereo not drawn) [ZILEUTON]
Activity (Rattus norvegicus [6]): 66% | Activity (Rattus norvegicus [7]): 77% | Activity (Rattus norvegicus [8]): 41%
